Laboratory results reported in ChEMBL document CHEMBL4819122, “Novel 4-(piperazin-1-yl)quinolin-2(1H)-one bearing thiazoles with antiproliferative activity through VEGFR-2-TK inhibition” (Bioorg Med Chem, 2021).
Activity calls are given as the source filed them. The rule behind the calls is not given here.

Legend:
MCF10 = assay: Cytotoxicity against human MCF10 cells assessed as reduction in cell viability after 3 hrs by MTT assay; settings: MCF10, 3 h
T47D [1] = assay: Cytotoxicity against human T-47D assessed as growth inhibition at 10 uM by NCI protocol relative to control; format: functional; settings: read-out: GI
Method in brief: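 Run by the NCI under its standard protocol: one dose of 10 μM against a sixty-line panel from nine human tumour tissues. Result given as percent growth inhibition of treated cells relative to untreated cells.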

T47D [2] = assay: Cytotoxicity against human T47D cells assessed as reduction in cell viability after 3 hrs by MTT assay
EKVX = assay: Cytotoxicity against human EKVX assessed as growth inhibition at 10 uM by NCI protocol relative to control; format: functional; settings: read-out: GI
Method in brief: (§1)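 Run by NCI as a single-dose screen at 10 μM across the sixty-cell-line panel, which covers nine human tumour tissue types. The read-out is percent growth inhibition of treated cells relative to untreated cells.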

MDA-MB-435 = assay: Cytotoxicity against human MDA-MB-435 assessed as growth inhibition at 10 uM by NCI protocol relative to control; format: functional, cell-based; method in brief: as §1
Hs-578T = assay: Cytotoxicity against human HS 578T assessed as growth inhibition at 10 uM by NCI protocol relative to control; format: functional; settings: read-out: GI; method in brief: as §1
A498 = assay: Cytotoxicity against human A498 assessed as growth inhibition at 10 uM by NCI protocol relative to control; format: functional; settings: read-out: GI; method in brief: as §1

CC[C@@]1(O)C(=O)OCc2c1cc1n(c2=O)Cc2cc3ccccc3nc2-1 [CAMPTOTHECIN]
IC50 (MCF10): 24.8 µM

O=c1cc(N2CCNCC2)c2cc(F)ccc2[nH]1
inhibition of growth at 10 µM (T47D [1]): 10.5% | IC50 (T47D [2]): 37.7 µM | inhibition of growth at 10 µM (EKVX): 56.2% | growth inhibition (GI) (MDA-MB-435): inactive | inhibition of growth at 10 µM (Hs-578T): 19.6% | inhibition of growth at 10 µM (A498): 26%
